In ChEMBL document CHEMBL4118180, “Design, synthesis and evaluation of photoactivatable derivatives of microtubule (MT)-active [1,2,4]triazolo[1,5-a]pyrimidines” (Bioorg Med Chem Lett, 2018):
Calls of active or inactive are those of the source. The calls are words filed in the database; no cut-off is given here.

Columns and labels:
Format in all cases: cell-based
Details in all cases: Homo sapiens
[1] = tested on: HEK293; test: Induction of microtubule stabilization in HEK293 cells assessed as increase in acetylated alpha tubulin levels at 10 uM after 4 hrs by ELISA relative to control
Method in brief: (§1)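 HEK-293 cells were exposed to the test compound at 1 or 10 μM for 4 h. Acetylated α-tubulin and total α-tubulin were then measured by ELISA in cell lysates. Levels are expressed relative to vehicle-treated control cells, as the average and SD of triplicate assays. Significance was tested by one-way ANOVA with Dunnett's post-hoc test. Changes in α-tubulin below 15% are treated as assay-to-assay variability.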

[2] = tested on: HEK293; test: Induction of microtubule disruption in HEK293 cells assessed as total alpha tubulin levels at 1 uM after 4 hrs by ELISA relative to control; method in brief: as §1
[3] = tested on: HEK293; test: Induction of microtubule disruption in HEK293 cells assessed as total alpha tubulin levels at 10 uM after 4 hrs by ELISA relative to control; method in brief: as §1
[4] = tested on: HEK293; test: Induction of microtubule stabilization in HEK293 cells assessed as increase in acetylated alpha tubulin levels at 1 uM after 4 hrs by ELISA relative to control; method in brief: as §1
[5] = tested on: HEK293; test: Induction of microtubule disruption in HEK293 cells assessed as total alpha tubulin levels after 4 hrs by ELISA relative to control
Method in brief: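 Total α-tubulin was measured by ELISA in lysates of HEK-293 cells after 4 h incubation with the test compound. Levels are expressed relative to vehicle-treated control cells. Significance was assessed by one-way ANOVA with Dunnett's post-hoc analysis.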

In the case of `C[C@H](Nc1c(-c2c(F)cc(OCCCN(C)C)cc2F)c(Cl)nc2ncnn12)C1(C)N=N1`, the fold change (FC) [1] was 0.28, the fold change (FC) [2] was 0.69 and the fold change (FC) [3] was 0.78. For the same molecule, the fold change (FC) [4] was 6.7.

Molecule `C[C@@H](Nc1c(-c2c(F)cc(F)cc2F)c(Cl)nc2ncnn12)C1(C)N=N1` has a fold change (FC) [1] of 4.28, a fold change (FC) [2] of 0.92 and a fold change (FC) [3] of 0.89. The fold change (FC) [4] was 1.42.

`C[C@H](Nc1c(-c2c(F)cc(OCCCN(C)C)cc2F)c(Cl)nc2ncnn12)C(F)(F)F` was tested, and the fold change (FC) [1] was 0.3, the fold change (FC) [2] was 0.29 and the fold change (FC) [3] was 0.14. For the same molecule, the fold change (FC) [4] was 5.83.

`CNCCCOc1cc(F)c(-c2c(Cl)nc3ncnn3c2N[C@@H](C)C(F)(F)F)c(F)c1` showed a fold change (FC) [1] of 0.1, a fold change (FC) [2] of 0.51 and a fold change (FC) [3] of 0.14. For the same molecule, the fold change (FC) [4] was 7.07.

In the case of `C[C@H](Nc1c(-c2c(F)cc(OCCCNC(=O)c3ccc(C4(C(F)(F)F)N=N4)cc3)cc2F)c(Cl)nc2ncnn12)C(F)(F)F`, the fold change (FC) [1] was 3.65, the fold change (FC) [2] was 1.31 and the fold change (FC) [3] was 0.88. It also gave a fold change (FC) [4] of 1.3.

`CN(C)CCCOc1cc(F)c(-c2c(Cl)nc3ncnn3c2NCC2(C)N=N2)c(F)c1` was tested, and the Activity [5] was “Dose-dependent effect”, the fold change (FC) [1] was 0.29 and the fold change (FC) [2] was 0.36. The fold change (FC) [3] was 0.19 and the fold change (FC) [4] was 10.5.

For `CC1(CNc2c(-c3c(F)cc(F)cc3F)c(Cl)nc3ncnn23)N=N1`, the fold change (FC) [1] was 3.42, the fold change (FC) [2] was 1.08 and the fold change (FC) [3] was 1.03. For the same molecule, the fold change (FC) [4] was 1.56.

In the case of `[N-]=[N+]=Nc1c(-c2c(F)cc(F)cc2F)c(Cl)nc2ncnn12`, the Activity [1] was “inactive” and the Activity [4] was “inactive”.

`C[C@@H](Nc1c(-c2c(F)cc(OCCCN(C)C)cc2F)c(Cl)nc2ncnn12)C1(C)N=N1` was tested, and the Activity [5] was “Dose-dependent effect”, the fold change (FC) [1] was 0.93 and the fold change (FC) [2] was 0.73. The fold change (FC) [3] was 1.01 and the fold change (FC) [4] was 21.7.

For `CO[C@@H]1C[C@H]2CC[C@@H](C1)N2c1c(-c2c(F)cc(F)cc2F)c(Cl)nc2ncnn12`, the fold change (FC) [1] was 7.43, the fold change (FC) [2] was 1.12 and the fold change (FC) [3] was 1.38. The fold change (FC) [4] was 3.65.

For `C[C@H](Nc1c(-c2c(F)cc(F)cc2F)c(N=[N+]=[N-])nc2ncnn12)C(F)(F)F`, the Activity [1] was “inactive” and the Activity [4] was “inactive”.

For `C[C@H](Nc1c(-c2c(F)cc(F)cc2F)c(Cl)nc2ncnn12)C1(C)N=N1`, the fold change (FC) [1] was 1.85 and the fold change (FC) [3] was 0.94.
